Ecoli WT expand: blocks growth of wild type E. coli BW25113. OD600 absorbance. growth inhibition, % at 100 µM. 98,000 tested, 0.15% active. AID 710;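 active means growth inhibition above about 50% at one test dose, limit read from the data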;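 further: growth measured after 20 h incubation at 37 °C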
Pyk2 oligo antag: blocks oligomerization of human Pyk2 in cells; 99,000 tested, 0.83% active; z-score (the deposit names both 25 µM and 10 µM); Q293 cells, Pyk2 FERM NanoBiT luminescence; active compounds read low; Q14289;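 active means Z-score of -3 or lower, scaled per plate to the spread of control and sample wells; inactive means z-score above -3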;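 further: negative z-score means lost luminescence so less FERM oligomerization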
Target sequence (Q14289 whole entry, looked up): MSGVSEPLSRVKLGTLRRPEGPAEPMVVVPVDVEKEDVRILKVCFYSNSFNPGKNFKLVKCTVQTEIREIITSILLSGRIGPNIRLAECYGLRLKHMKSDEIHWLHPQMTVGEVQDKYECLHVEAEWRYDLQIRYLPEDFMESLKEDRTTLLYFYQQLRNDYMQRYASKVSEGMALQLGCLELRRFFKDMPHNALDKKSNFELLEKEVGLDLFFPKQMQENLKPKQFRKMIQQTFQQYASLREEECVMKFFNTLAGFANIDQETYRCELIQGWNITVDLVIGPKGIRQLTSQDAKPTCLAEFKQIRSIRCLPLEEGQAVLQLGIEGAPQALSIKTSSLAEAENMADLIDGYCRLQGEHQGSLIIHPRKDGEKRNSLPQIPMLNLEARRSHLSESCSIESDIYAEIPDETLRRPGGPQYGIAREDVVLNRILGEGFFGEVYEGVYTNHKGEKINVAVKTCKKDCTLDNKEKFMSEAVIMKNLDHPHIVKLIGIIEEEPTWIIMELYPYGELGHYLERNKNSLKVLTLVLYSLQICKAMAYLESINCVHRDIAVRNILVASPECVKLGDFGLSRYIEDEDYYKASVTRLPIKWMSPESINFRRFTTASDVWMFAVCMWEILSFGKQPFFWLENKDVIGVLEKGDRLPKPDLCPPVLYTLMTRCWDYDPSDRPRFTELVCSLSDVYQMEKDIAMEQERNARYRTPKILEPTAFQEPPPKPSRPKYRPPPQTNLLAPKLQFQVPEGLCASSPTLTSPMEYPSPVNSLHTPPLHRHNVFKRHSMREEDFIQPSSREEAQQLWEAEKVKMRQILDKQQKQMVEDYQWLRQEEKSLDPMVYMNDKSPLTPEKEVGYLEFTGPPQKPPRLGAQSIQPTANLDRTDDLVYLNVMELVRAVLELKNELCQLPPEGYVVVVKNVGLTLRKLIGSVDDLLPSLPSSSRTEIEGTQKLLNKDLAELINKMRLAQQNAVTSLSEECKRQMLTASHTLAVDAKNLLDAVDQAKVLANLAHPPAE
PostGolgi yeast: growth inhibition of a yeast mutant, post-Golgi transport screen. post-Golgi transport phenotypic cell assay. inhibition, % at 10 µM. 98,000 tested, 0.9% active;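 further: yeast cells grown in 1536-well plates; yeast grown about 18 h at 30C before absorbance read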
tolC growth inh: blocks growth of E. coli BW25113 tolC mutant; OD615; growth inhibition, % at 10 µM (by protocol); 65,000 tested, 2.2% active;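 active means growth inhibition at or above a cutoff equal to the mean over every tested compound plus 3 SD, cut at about 60% in these data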;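 further: growth measured after 20 h incubation at 37 °C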
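Test system: tolC-deleted E. coli BW25113; medium: LB with kanamycin 50 µg/mL; compound: single-point testing at 10 µM; incubation: 20 h compound exposure of bacteria at 37 °C; signal: OD at 615 nm; evaluation: growth inhibition in percent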
Cav3 T inh: human Cav3.2 channel inhibition, primary screen. Cav3.2-expressing cells, Fluo-4 calcium fluorescence FDSS; active compounds read low. B-score at 10 µM. 100,000 tested, 4% active;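 active means single-dose well whose peak fluorescence ratio is a statistical outlier from its plate by either plate-standardised score or position-corrected B-score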
PostGolgi ctrl: inhibits growth of the yeast control strain; efflux-deficient yeast background strain, growth absorbance A615, 16 h; inhibition, % at 10 µM; 98,000 tested, 5% active
Each line names hits and unclear results; the compound was inactive in the other large screens. Only some compounds are listed: those with a hit (about 8.7% of all), similar ones and a draw of the others. Unless noted, no stated cut-off is given here; in the data, active means inhibition above about 30%; inactive means the rest.

COc1cccc(OC)c1-c1nn2c(-c3cc(-c4ccccc4)n[nH]3)nnc2s1	Pyk2 oligo antag -3.1
O=C(Nc1nc2ccccc2s1)C1CC(=O)N(c2ccc(F)cc2)C1 (configuration not stated)	Cav3 T inh -4.57 (no result: tolC growth inh)
O=C(c1ccc(COc2c(F)c(F)cc(F)c2F)o1)N1CCN(c2ccc(Cl)cc2)CC1	tolC growth inh 62.2
COc1ccc(-n2cnnc2SCC(=O)c2cc(C)n(Cc3cccs3)c2C)cc1	Cav3 T inh -5.4
Cc1ccc(-c2nn(-c3ccccc3)c3[nH]c(=O)c(CNCCN(C)C)cc23)cc1	none (no result: Ecoli WT expand, Pyk2 oligo antag, PostGolgi yeast, Cav3 T inh, PostGolgi ctrl)
Cn1cccc1CNC(=O)Nc1ccccc1	none (no result: tolC growth inh)
O=C(CCCc1c[nH]c2ccccc12)N1CCN(S(=O)(=O)c2cccs2)CC1	none
CN1C[C@@H]2C(c3ccc(C(F)(F)F)cc3)C3(c4cccnc4)CC2(C3)[C@H]1c1ccccc1 (some centres not stated)	none (no result: Ecoli WT expand, Pyk2 oligo antag, PostGolgi yeast, tolC growth inh, PostGolgi ctrl)
COCCn1c(SCC(=O)Nc2ccc(Cl)c(S(=O)(=O)N(C)C)c2)nc2ccccc21	Cav3 T inh -6.2 (no result: tolC growth inh)
CCN(C(=O)Cn1c(=O)n(Cc2ccccc2)c(=O)c2ccccc21)c1cccc(C)c1	Cav3 T inh -6.4 (no result: tolC growth inh)
CC(C)Cn1c(-c2ccccc2F)n[nH]c1=S	PostGolgi ctrl 33
C/C(=N\NC(=O)COc1ccc(C)cc1C(C)C)c1ccc(-n2ccnc2)cc1	none (no result: Ecoli WT expand, PostGolgi yeast, tolC growth inh, Cav3 T inh, PostGolgi ctrl)
CCOC(=O)c1c(C)c(C(=O)NCc2ccccn2)c(C)n1CC	none
CCN(Cc1ccccc1)Cc1cccc([N+](=O)[O-])c1	none (no result: tolC growth inh)
Clc1ccc(CSC2=NCCCN2)cc1Cl	none
CCO[C@@H]1OC(C(=O)NCc2ccccc2)=C[C@H](c2cn(C(C)=O)c3ccccc23)[C@H]1CCCO	none (no result: Ecoli WT expand, Pyk2 oligo antag, PostGolgi yeast, tolC growth inh, PostGolgi ctrl)
CC(C)NCCOCCOc1ccccc1F	none (no result: tolC growth inh, Cav3 T inh)
CCOc1ccc(NC(=S)Nc2cc(-c3ccccc3)[nH]n2)cc1	none (no result: tolC growth inh)
c1ccc(C(c2ccccc2)c2nc(-c3cccnc3)no2)cc1	none (no result: tolC growth inh)
Cc1ccccc1N(CC(=O)NCC1CCCO1)C(=O)C1(C)CC(=O)N=C2C=CC=CN21 (configuration not stated)	none
Cc1ccc(S(=O)(=O)N2CCN(C3CCN(Cc4ccccc4)CC3)CC2)cc1	PostGolgi yeast 70
COc1ccccc1NC(=O)N1CCCC1C(=O)NCc1ccc2c(c1)OCO2 (configuration not stated)	none (no result: tolC growth inh)
O=C(NCc1ccc2c(c1)OCO2)C1CCC(CNS(=O)(=O)c2ccccc2)CC1 (configuration not stated)	Cav3 T inh -3.83
Cc1c([N+](=O)[O-])c(C(=O)N2CCCC2)nn1C	PostGolgi ctrl 42 (no result: tolC growth inh)
CC1(NC(=O)N2CCCCC2)CCS(=O)(=O)C1 (configuration not stated)	none
O=C(COc1ccccc1)NC(NC(=S)Nc1ccccc1O)C(Cl)(Cl)Cl (configuration not stated)	Cav3 T inh -7.92 (no result: tolC growth inh)
CCOC(=O)C1=C(C)NC(C)=C(C(=O)OCC)C1c1ccccc1/C=C/C(=O)OC(C)(C)C	Cav3 T inh -4 (no result: Ecoli WT expand, Pyk2 oligo antag, PostGolgi yeast, tolC growth inh, PostGolgi ctrl)
Cc1cc(N2CCN(C)CC2)nc(N2CCOCC2)n1	none
Cc1ccc2c(c1)cc(CN(Cc1cccs1)C(=O)c1ccco1)c1nnnn12	PostGolgi ctrl 42
O=C(NCc1ccc2c(c1)OCO2)C1CCN(c2ncccn2)CC1	none
N#CCc1nc(CSc2nc3ccccc3o2)cs1	none
COc1cccc(C2CC(c3cccc(NS(C)(=O)=O)c3)=NN2C(=O)c2ccccc2)c1OC (configuration not stated)	none (no result: Ecoli WT expand, PostGolgi yeast, tolC growth inh, Cav3 T inh, PostGolgi ctrl)
O=C(CN1CCC(C(=O)c2ccc(F)cc2)CC1)Nc1ccc(F)cc1	Cav3 T inh -5.4 (no result: Ecoli WT expand, PostGolgi yeast, tolC growth inh, PostGolgi ctrl)
O=c1c(Cl)nc2cc(Cl)ccc2n1CCNc1ncc(C(F)(F)F)cc1Cl	PostGolgi yeast 76, PostGolgi ctrl 99 (no result: tolC growth inh)
COc1ccc(S(=O)(=O)Cc2ccc(C(=O)N3CCN(c4cccc(C)c4C)CC3)o2)cc1	PostGolgi ctrl 35.5 (no result: Pyk2 oligo antag)
Cc1ccccc1S(=O)(=O)Cc1ccc(C(=O)NCc2cccnc2)o1	none
O=C(Nc1ccncc1)c1ccccc1F	PostGolgi ctrl 42.4
CC(C)(C)c1ccc(C2=CC(c3ccccc3)n3ncnc3N2)cc1 (configuration not stated)	none (no result: Ecoli WT expand, Pyk2 oligo antag, PostGolgi yeast, tolC growth inh, PostGolgi ctrl)
CC(NC(=O)CCCCCN1C(=O)c2ccccc2C1=O)c1ccc2c(c1)CCCC2 (configuration not stated)	Cav3 T inh -3.7 (no result: tolC growth inh)
COC(=O)C1(C(=O)OC)NOC2C(=O)N(c3ccccc3)C(=O)C21 (configuration not stated)	none (no result: tolC growth inh)
CCOC(=O)c1c(NC(=O)C(F)(OC)C(F)(F)F)sc(C(=O)N2CCCCC2)c1C (configuration not stated)	tolC growth inh 78 (no result: Cav3 T inh)
COC(=O)c1cc[n+](CC(=O)c2ccccc2)cc1	none (no result: tolC growth inh)
C#CC(=O)N(c1cccc(OC)c1)C(C(=O)NC1CCCC1)c1cccs1 (configuration not stated)	none (no result: tolC growth inh)
CCCn1nc(NC(=O)c2cccs2)c2cc3cc(OC)ccc3nc21	none
COCc1nnc(NC(=O)c2sc3ccccc3c2Cl)s1	PostGolgi ctrl 30
CC(=O)Nc1nc(COc2ccccc2)cs1	none
CCOc1ccccc1N=c1oc2cc(O)ccc2cc1C(=O)NCC1CCCO1 (configuration not stated)	none (no result: tolC growth inh)
Cc1noc(/C=C/c2ccco2)c1S(=O)(=O)N1CCC(C(=O)N2c3ccccc3CC2C)CC1 (configuration not stated)	none (no result: Cav3 T inh)
CCN(CCNS(=O)(=O)c1ccc2[nH]c(=O)sc2c1)c1ccccc1	none (no result: Pyk2 oligo antag)
Cc1ccc(S(=O)(=O)Cc2ccc(C(=O)NCc3ccc4c(c3)OCO4)o2)cc1	PostGolgi ctrl 34
CC(C)SC1=NC(C)(C)C=C(/C=C/c2c(Cl)cccc2Cl)N1	PostGolgi ctrl 74 (no result: tolC growth inh)
Cc1cccc(OCC(=O)N(C)CCc2ccccn2)c1	none (no result: tolC growth inh)
CCCOC(=O)c1ccc(NS(=O)(=O)c2cccs2)cc1	Cav3 T inh -4.98
Cc1ccc(-n2c(Cc3cccn3C)nnc2SCC(=O)N2CCc3ccccc32)cc1	Cav3 T inh -3.3, PostGolgi ctrl 45
CC(C)CC(=O)N1CCN(c2ccc([N+](=O)[O-])c(NCc3ccccc3)c2)CC1	none (no result: Ecoli WT expand, PostGolgi yeast, tolC growth inh, PostGolgi ctrl)
Cc1ccc(CC(=O)NCc2ccc3c(c2)OCO3)cc1	none (no result: tolC growth inh)
Cc1c(NC(=O)c2nn(C)c(=O)c3ccccc23)c(=O)n(-c2ccccc2)n1C	none (no result: Ecoli WT expand, PostGolgi yeast, Cav3 T inh, PostGolgi ctrl)
Cc1ccc(C(=O)CC2(O)C(=O)N(Cc3ccccc3)c3ccccc32)o1 (configuration not stated)	none
Cc1c(Cl)c(C(=O)NC2C3CC4CC(C3)CC2C4)nn1C (configuration not stated)	none (no result: Ecoli WT expand, PostGolgi yeast, tolC growth inh, Cav3 T inh, PostGolgi ctrl)
COc1c(S(=O)(=O)n2nc(C)cc2C)ccc(Cl)c1Cl	PostGolgi ctrl 31
O=[N+]([O-])c1ccc(N2CCN(S(=O)(=O)c3ccccc3)CC2)cc1NCc1cccnc1	Pyk2 oligo antag -3.66 (no result: tolC growth inh)
CCn1c(-c2c[nH]c3ccccc23)n[nH]c1=S	PostGolgi yeast 40
COC(=O)Cc1ccc(NC(=O)c2ccc(C(C)(C)C)cc2)cc1	Cav3 T inh -5.2 (no result: tolC growth inh)

Screens as filed in PubChem BioAssay.
